Data on 96 compounds can be found in ChEMBL document CHEMBL4513216, “Probing the Open Global Health Chemical Diversity Library for Multistage-Active Starting Points for Next-Generation Antimalarials” (ACS Infect Dis, 2020).

This data set in a line: Toxicity liver stage against HepG2, at 10uM. Type of data set: cell-based. The arrangement: test concentration 10 uM, cell line HepG2-A16-CD81EGFP. The settings on record: human, HepG2-A16-CD81EGFP cells; read-out: INHIBITION
The method, boiled down:
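Uninfected HepG2-A16-CD81EGFP cells, 3 × 10^3 per well, 1536-well, plated on prespotted compound at 10 μM final, parasite-free screening media added to match infected plates; puromycin 10 μM positive, DMSO 0.5% negative; run in parallel with 48 h PbLuc assay at 37 °C, 5% CO2; viability by CellTiter-Glo luminescence, normalized to controls.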
`O=C(c1cnccn1)N1C[C@@H]2OCC(=O)N(CC3CCCCC3)[C@@H]2C1`: the cytotoxicity at 10 µM was -4.97%.
The result for `COc1cc2c(cc1OC)C(=O)C(Sc1nnnn1C)C2` (stereo unspecified) reads -13.7%.
The result for `COC(=O)c1cc2c(=O)n(C3CC3)ccc2nc1C` reads -47%; that for `COCCSc1ccc(-n2ccnc2)nn1`, 6.11%.
The result for `O=C(Cc1ccc(F)cc1)NCCc1ccoc1` reads -10.5%; that for `COC(=O)c1ccc(S(=O)(=O)N2CCC(Oc3cccnn3)CC2)cc1`, -4.83%; that for `O=C(NCc1cccs1)NCC1(O)CCc2ccccc2C1` (stereo unspecified), -13.8%.
Consider `CCS(=O)(=O)N1Cc2c(Cn3ccnc3)nn(C)c2C1`, for which the cytotoxicity at 10 µM is -2.85%.
`CC(C)N1c2sc(-c3ccsc3)nc2CC1C(=O)NC1CC1` (stereo unspecified): the cytotoxicity at 10 µM is 8.67%.
The result for `CS(=O)(=O)N1CCOCC12CCN(c1nncs1)CC2` reads 6.74%; that for `CN(C)c1ncnc2c1CCN(c1cc(C(F)(F)F)ncn1)CC2`, 9.55%; that for `O=C(Nc1ccc(Cl)cc1)c1nn(C2CCS(=O)(=O)C2)c2c1CCCC2` (stereo unspecified), 2.96%.
Consider `O=C(CC1Cn2ncnc2NC1=O)Nc1ccc(F)c(F)c1` (stereo unspecified), for which the cytotoxicity at 10 µM was found to be 2.02%.
The result for `O=C(O)C1CCCN1c1nc(-c2ccc(Cl)cc2)cc(C(F)(F)F)n1` (stereo unspecified) reads 30.1%; that for `Cc1cc(C)nc(C2CCN(C(=O)CO)CC2)n1`, 2.53%.
With `O=S(=O)(N1CCCC1)N1CC(c2ccnc(Nc3ccccn3)n2)C1` the figure was 11.8%; with `COCCN1CCC1c1cc(N)nc(C)n1` (stereo unspecified), 7.75%; with `CN1CCCC1c1cncc(C(=O)NCCN2CCCCC2)n1` (stereo unspecified), 0.388%.
The result for `CC(C)c1nnc(CCC(=O)N2CCCC(c3cnccn3)C2)o1` (stereo unspecified) reads 1.88%; that for `CC(=O)N1CCC(Cc2cnc(Nc3cc(C)on3)cn2)CC1`, 3.48%; that for `O=C(C1CC1)N1CCC(O)(CN2CCN(c3ccccc3)CC2)C1` (stereo unspecified), -3.3%.
`CN(C)CCN(C)C(=O)Cn1cccc2cc(-c3ccc(F)cc3)nc1-2`: the cytotoxicity at 10 µM was -24.4%.
The result for `COc1ccc(F)cc1-c1ccccc1CC1(C(=O)O)CCOCC1` reads 5.57%; that for `Cc1nc(C)n(CC2CCCN(c3ccnc(-c4ccccc4)n3)C2)n1` (stereo unspecified), 39.4%; that for `CC(C)(C)n1cc(C#N)cc1NC(=O)CCNC(=O)c1ccco1`, 1.95%.
With `CCCn1cnc(S(=O)(=O)Nc2cccnc2-n2cccn2)c1` the figure was 15.4%.
The result for `CN(Cc1ccsc1)C(=O)c1nc(N2CCCCC2)ncc1Cl` reads -27.4%; that for `Cn1cnnc1C1CCN(c2nc3ccccc3o2)CC1`, 14.1%; that for `CCC(CNC(=O)COC)Oc1cccc(F)c1` (stereo unspecified), -44.6%.
Consider `CN(Cc1ncnn1C)C(=O)CCn1ccc2ccccc21`, for which the cytotoxicity at 10 µM is 1.16%.
The result for `Cc1cc(NC(=O)CNC(C)(C)c2nc(C)c(C)s2)no1` reads 13.3%; that for `COc1cccc(NC(=O)CCCc2nc(C(C)C)no2)c1`, 6.39%.
Turning to `COc1ncccc1CNCc1c(C(C)C)nn(C)c1OC`, the cytotoxicity at 10 µM was -1.68%.
The result for `O=C(NCc1nnc2n1CCCCC2)N(Cc1ccncc1)C1CC1` reads 9.66%; that for `CC(C#N)CSc1ccccc1NCC(=O)Nc1ccccc1` (stereo unspecified), 6.24%.
The result for `CC1CCN(CCNC(=O)C2CCN(C(=O)NC(C)C)CC2)CC1` reads 8.21%; that for `Cc1ccc(C(=O)NCC(O)c2ccc(F)c(F)c2)c(=O)[nH]1` (stereo unspecified), -3.09%.
The result for `Cc1n[nH]c(C2CN(C(=O)c3coc(Br)c3)CCO2)n1` (stereo unspecified) reads -11.3%.
On to `O=C(NCC1CC1)C1CSCN1S(=O)(=O)c1ccccc1F` (stereo unspecified), for which the cytotoxicity at 10 µM came out at 5.02%.
With `O=C(CNc1ccc(F)cc1OCC(F)(F)F)NCC(F)(F)F` the figure was 3.87%; with `CCc1nc(CC(=O)N2CCC(C(=O)N(CC)CC)CC2)cs1`, -1.42%.
As for `CC(=O)NC(C)C(=O)Nc1ccc(OCc2cccc(F)c2)cc1C` (stereo unspecified), the cytotoxicity at 10 µM is 0.305%.
As to `O=C(COCC(F)(F)F)NC1CCCc2cc(OC(F)F)ccc21` (stereo unspecified), the cytotoxicity at 10 µM was -5.36%.
The result for `COc1cc(Cl)c(C)cc1NC(=O)CNc1ccn(CC(N)=O)n1` reads 9.8%.
With `CC(C)C(NC(=O)c1ccccc1F)C(=O)Nc1cnn(C)c1` (stereo unspecified), the cytotoxicity at 10 µM was -7.58%.
Consider `Cc1ccc(CN2CCO[C@@H]3[C@@H](OCc4cccnc4)CC[C@@H]32)o1`, for which the cytotoxicity at 10 µM was 8.37%.
With `O=c1ccc2c(n1CC1CC1)CCN(c1ncccn1)CC2` the figure was 7.17%; with `CN1CCC2(CC1)CN(C(=O)c1cccnc1)c1ccc(Cl)cc12`, -109%; with `COC[C@@H]1CC[C@H]2[C@H](CCN2S(=O)(=O)c2ccc(F)cc2)O1`, -2.76%.
With `CCn1cc(CN2CCCn3nc(CNS(C)(=O)=O)cc3C2)c(C)n1` the figure was 4.06%; with `Cc1cc(C)n(CCN(C)Cc2c[nH]nc2-c2ccc3c(c2)OCO3)n1`, 0.562%.
Consider `Cc1nc2c(c(N3CCC(O)(Cn4ccnc4)CC3)n1)CCNCC2`, for which the cytotoxicity at 10 µM came out at 1.37%.
With `O=C(O)CC[C@@H]1CN(c2ncnc3[nH]ccc23)CC[C@@H]1N1CCOCC1` the figure was -15.8%; with `O=C(c1ncoc1C1CC1)N1CCN(CCOc2ccccc2)CC1`, -6.93%.
The result for `COc1ccc(-c2noc(Cn3cnc(C)c3)n2)c(OC)c1OC` reads -13.2%; that for `COc1ccc(C(=O)NC2CC2)c(OC2CCN(CC3CC3)CC2)c1`, -1.47%; that for `NC(=O)c1cc2c(nc1-c1ccc3c(c1)OCCO3)CCC2`, -1.88%.
The result for `CC(N)C(=O)N1CCC(Oc2cccc(C(F)(F)F)c2)CC1` (stereo unspecified) reads -8.54%.
Consider `CC(C)(C(=O)NCC1CCN(Cc2ncc[nH]2)C1)c1ccccc1` (stereo unspecified), for which the cytotoxicity at 10 µM was determined as 2.15%.
The result for `CNC(=O)CCCNc1cc(C)nc2cc(C)nn12` reads -5.97%; that for `Cc1ccc(OCC2CCCN(c3cc(C(N)=O)ccn3)C2)cc1` (stereo unspecified), 11.1%; that for `O=C1NCCCc2[nH]c(Cc3cccc(F)c3)nc21`, -3.47%.
For the compound `CCCc1nnc(N2CCN(C3CCCC3)CC2)o1`, the cytotoxicity at 10 µM is -13.8%.
With `CCc1ocnc1C(=O)N1CCN(c2ccc3ccccc3c2)CC1` the figure was 2.99%.
With `CCc1cn[nH]c1C1CCN(c2cc(C)c3cc(OC)ccc3n2)CC1` the figure was 1.93%.
With `O=C(NCc1cn2cccnc2n1)C1CC(=O)N(Cc2cccnc2)C1` (stereo unspecified), the cytotoxicity at 10 µM is -3.23%.
As to `CSCCC(=O)N(C/C=C/c1ccccc1)CCO`, the cytotoxicity at 10 µM was -4.47%.
Take `CCN(CC)Cc1cc(C(=O)N2CCCC(O)(CO)C2)c(C)o1` (stereo unspecified): the cytotoxicity at 10 µM turned out to be 7.87%.
With `O=C(c1cc[nH]n1)N1CCc2ccc(S(=O)(=O)N3CCOCC3)cc2C1` the figure was 5.18%.
With `CC(C)(O)CCc1ccc(C(=O)N2CCN(CC3CCCC3)CC2)cc1` the figure was 12.4%; with `CCc1cc(C(=O)N2CC[C@@H](c3ccc4c(c3)OCO4)[C@H](O)C2)ccn1`, 1.48%.
For the compound `Cc1n[nH]c(C)c1NC(=O)CN1CCCC1c1noc(C2CC2)n1` (stereo unspecified), the cytotoxicity at 10 µM amounted to 2.94%.
The result for `Cc1cc(CN2CCN(c3ccc4nncn4n3)CC2)no1` reads -4.6%.
The result for `Cc1ccc(CN(C)C(=O)c2ccc(NC3CC3)nc2)o1` reads -5.57%; that for `Cc1nc(C(C)C)sc1C(=O)NCCNc1ncccn1`, -2.02%.
With `CC(C)n1nc2c(cc1=O)CN(Cc1nc3ccccc3o1)CC2` the figure was -2.19%.
Turning to `COCCN1CCC(CNC(=O)C2(c3cc(C)cc(C)c3)CC2)CC1`, the cytotoxicity at 10 µM was -7.94%.
As for `Cn1cc(-c2nc(CN3CCOC(Cn4cncn4)C3)cs2)cn1` (stereo unspecified), the cytotoxicity at 10 µM was -1.41%.
With `c1coc(-c2noc(CN3CCc4cncnc4C3)n2)c1` the figure was -9.39%; with `Cc1nc(C2CCCN2CCS(C)(=O)=O)no1` (stereo unspecified), -5.07%; with `c1nc(N2CCOCC2)ncc1-c1cncn1CCCN1CCCCC1`, -7.08%.
As for `Fc1ccccc1CNc1ccnc(C2CCNCC2)c1`, the cytotoxicity at 10 µM worked out at 8.88%.
With `Cc1nc(N)c2ccc(C3CCCN3)nc2n1` (stereo unspecified) the figure was 3.67%; with `CC(=O)N1CCOCC2(CN(Cc3ccc(C)o3)CCO2)C1` (stereo unspecified), 6.41%; with `O=C([C@H]1CN(Cc2cccnc2)C[C@H]2OCC[C@@H]12)N1CCCO1`, 8.98%.
On to `CN(C)CCN1CCOCC2(C1)CN(Cc1ccco1)CCO2` (stereo unspecified), for which the cytotoxicity at 10 µM was -111%.
The result for `CN1CCC2(CCN(CC3CCOCC3)CC2)C1=O` reads 6.77%; that for `c1cncc(-c2ccc3c(c2)CCC32CCN(Cc3ccco3)CC2)c1`, 17.1%; that for `COc1cc(N2CCC[C@]3(C(=O)O)CN(C(C)C)C[C@@H]3C2)ncn1`, 4.14%.
The result for `C[C@@H]1CN(C2CCOC2)C[C@]12CCN(c1cccnc1)C2=O` (stereo partly specified) reads 7.49%; that for `COCC(=O)N1C[C@@H](OCc2cccnc2)[C@H]2OCCC[C@@H]21`, 2.53%; that for `C[C@@H]1C(=O)NC[C@H]2CN(CCc3ccccc3)C[C@H]21`, 5.45%.
The result for `O=S(=O)(C1CC1)N1CCC2(CC1)CC(Oc1cccnc1)CO2` (stereo unspecified) reads -2.27%.
For the compound `CN(C)C(=O)N1C[C@H]2CC[C@@H](C1)N(C(=O)c1cccc(N(C)C)c1)C2`, the cytotoxicity at 10 µM was found to be 0.502%.
With `N#CC1(C(=O)N2C[C@@H]3CC[C@H]2CN(Cc2ccncc2)C3)CCOCC1` the figure was -11.9%; with `COCCN1C[C@@H]2CC[C@H]1CN(C(=O)CCn1cc(Cl)cn1)C2`, 7.62%.
